Measurements published in ChEMBL document CHEMBL1130064, “Substituted N-phenylisothioureas: potent inhibitors of human nitric oxide synthase with neuronal isoform selectivity” (J Med Chem, 1997).

Assays:
[1] = biological target: T1, Nitric oxide synthase 3 (Homo sapiens) (UniProt P29474); experiment: Percent inhibition of human Vascular Endothelial nitric oxide synthase at a concentration of 25 uM; settings: at 25 µM
T1 sequence (whole entry): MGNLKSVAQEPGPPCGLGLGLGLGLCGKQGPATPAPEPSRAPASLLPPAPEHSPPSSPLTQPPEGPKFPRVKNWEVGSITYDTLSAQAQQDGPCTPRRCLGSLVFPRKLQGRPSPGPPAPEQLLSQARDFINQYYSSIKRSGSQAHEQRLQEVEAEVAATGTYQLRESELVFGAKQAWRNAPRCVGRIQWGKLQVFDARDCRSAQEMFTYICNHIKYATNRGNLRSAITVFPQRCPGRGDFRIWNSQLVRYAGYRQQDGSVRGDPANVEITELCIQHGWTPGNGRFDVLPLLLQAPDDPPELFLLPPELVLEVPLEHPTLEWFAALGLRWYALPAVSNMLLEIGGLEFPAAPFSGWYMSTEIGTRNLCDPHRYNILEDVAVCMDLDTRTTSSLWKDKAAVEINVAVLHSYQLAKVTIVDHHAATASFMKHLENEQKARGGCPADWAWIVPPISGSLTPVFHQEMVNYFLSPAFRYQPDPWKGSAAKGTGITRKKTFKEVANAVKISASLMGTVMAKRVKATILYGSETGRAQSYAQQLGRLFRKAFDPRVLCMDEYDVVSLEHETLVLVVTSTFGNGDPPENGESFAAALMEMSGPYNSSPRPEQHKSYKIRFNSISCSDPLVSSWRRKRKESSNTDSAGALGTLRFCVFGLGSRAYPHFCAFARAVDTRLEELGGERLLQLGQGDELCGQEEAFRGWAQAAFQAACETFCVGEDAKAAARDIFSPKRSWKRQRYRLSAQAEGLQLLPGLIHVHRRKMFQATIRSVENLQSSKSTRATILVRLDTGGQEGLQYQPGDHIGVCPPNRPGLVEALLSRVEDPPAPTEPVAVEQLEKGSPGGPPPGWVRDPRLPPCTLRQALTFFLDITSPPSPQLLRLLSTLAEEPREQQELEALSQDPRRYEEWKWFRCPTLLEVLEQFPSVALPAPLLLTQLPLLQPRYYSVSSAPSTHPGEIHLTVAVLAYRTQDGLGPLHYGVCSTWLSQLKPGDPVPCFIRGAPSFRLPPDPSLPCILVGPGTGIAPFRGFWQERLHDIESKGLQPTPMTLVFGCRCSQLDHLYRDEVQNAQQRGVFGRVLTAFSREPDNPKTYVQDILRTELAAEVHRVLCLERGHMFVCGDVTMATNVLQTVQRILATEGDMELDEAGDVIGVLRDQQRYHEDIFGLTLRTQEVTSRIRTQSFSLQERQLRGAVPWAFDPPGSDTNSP

[2] = biological target: T2, Nitric oxide synthase, inducible (Homo sapiens, UniProt P35228); experiment: Percent inhibition of Human inducible Nitric Oxide Synthase (iNOS) at a concentration of 25 uM; settings: at 25 µM
T2 sequence (P35228 whole entry): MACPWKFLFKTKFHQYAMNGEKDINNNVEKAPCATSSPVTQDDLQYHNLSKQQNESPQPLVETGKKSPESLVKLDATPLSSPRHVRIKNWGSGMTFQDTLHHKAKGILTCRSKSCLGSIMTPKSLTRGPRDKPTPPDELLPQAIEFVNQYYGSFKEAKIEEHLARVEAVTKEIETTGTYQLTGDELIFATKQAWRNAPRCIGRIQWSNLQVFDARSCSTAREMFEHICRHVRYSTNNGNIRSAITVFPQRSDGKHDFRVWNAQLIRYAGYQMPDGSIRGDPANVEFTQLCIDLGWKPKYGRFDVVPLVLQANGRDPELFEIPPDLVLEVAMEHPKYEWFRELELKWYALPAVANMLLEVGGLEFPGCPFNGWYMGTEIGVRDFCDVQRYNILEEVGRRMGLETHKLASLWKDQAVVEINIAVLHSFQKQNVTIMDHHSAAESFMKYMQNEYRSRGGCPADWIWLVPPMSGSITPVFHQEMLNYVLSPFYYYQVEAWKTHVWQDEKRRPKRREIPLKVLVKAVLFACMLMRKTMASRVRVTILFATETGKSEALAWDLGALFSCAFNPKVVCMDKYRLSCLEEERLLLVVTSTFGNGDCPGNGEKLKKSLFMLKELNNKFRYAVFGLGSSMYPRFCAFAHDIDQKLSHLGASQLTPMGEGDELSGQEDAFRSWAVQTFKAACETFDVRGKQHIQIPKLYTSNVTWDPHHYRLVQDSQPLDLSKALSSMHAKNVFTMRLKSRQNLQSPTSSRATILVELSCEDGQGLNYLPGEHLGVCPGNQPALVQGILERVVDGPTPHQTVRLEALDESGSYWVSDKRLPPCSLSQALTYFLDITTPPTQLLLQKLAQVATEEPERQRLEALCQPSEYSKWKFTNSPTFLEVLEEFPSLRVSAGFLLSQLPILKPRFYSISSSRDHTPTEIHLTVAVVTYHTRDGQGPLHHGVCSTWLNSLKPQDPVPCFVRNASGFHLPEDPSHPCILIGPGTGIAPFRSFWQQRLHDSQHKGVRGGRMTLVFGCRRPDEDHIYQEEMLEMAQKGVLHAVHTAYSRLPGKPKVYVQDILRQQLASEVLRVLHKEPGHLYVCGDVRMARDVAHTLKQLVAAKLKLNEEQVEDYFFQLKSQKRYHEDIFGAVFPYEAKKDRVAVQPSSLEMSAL
Procedure, shortened: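 Human iNOS purified from the DLD-1 colorectal adenocarcinoma cell line. Percent inhibition of the enzyme was measured with test compound present.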

Nitric oxide synthase 1 [3] = biological target: T3, Nitric oxide synthase 1 (Homo sapiens, UniProt P29475); experiment: Inhibitory activity against human neuronal nitric oxide synthase in brain (nNOS).; type: tissue-based
T3 sequence (P29475 whole entry): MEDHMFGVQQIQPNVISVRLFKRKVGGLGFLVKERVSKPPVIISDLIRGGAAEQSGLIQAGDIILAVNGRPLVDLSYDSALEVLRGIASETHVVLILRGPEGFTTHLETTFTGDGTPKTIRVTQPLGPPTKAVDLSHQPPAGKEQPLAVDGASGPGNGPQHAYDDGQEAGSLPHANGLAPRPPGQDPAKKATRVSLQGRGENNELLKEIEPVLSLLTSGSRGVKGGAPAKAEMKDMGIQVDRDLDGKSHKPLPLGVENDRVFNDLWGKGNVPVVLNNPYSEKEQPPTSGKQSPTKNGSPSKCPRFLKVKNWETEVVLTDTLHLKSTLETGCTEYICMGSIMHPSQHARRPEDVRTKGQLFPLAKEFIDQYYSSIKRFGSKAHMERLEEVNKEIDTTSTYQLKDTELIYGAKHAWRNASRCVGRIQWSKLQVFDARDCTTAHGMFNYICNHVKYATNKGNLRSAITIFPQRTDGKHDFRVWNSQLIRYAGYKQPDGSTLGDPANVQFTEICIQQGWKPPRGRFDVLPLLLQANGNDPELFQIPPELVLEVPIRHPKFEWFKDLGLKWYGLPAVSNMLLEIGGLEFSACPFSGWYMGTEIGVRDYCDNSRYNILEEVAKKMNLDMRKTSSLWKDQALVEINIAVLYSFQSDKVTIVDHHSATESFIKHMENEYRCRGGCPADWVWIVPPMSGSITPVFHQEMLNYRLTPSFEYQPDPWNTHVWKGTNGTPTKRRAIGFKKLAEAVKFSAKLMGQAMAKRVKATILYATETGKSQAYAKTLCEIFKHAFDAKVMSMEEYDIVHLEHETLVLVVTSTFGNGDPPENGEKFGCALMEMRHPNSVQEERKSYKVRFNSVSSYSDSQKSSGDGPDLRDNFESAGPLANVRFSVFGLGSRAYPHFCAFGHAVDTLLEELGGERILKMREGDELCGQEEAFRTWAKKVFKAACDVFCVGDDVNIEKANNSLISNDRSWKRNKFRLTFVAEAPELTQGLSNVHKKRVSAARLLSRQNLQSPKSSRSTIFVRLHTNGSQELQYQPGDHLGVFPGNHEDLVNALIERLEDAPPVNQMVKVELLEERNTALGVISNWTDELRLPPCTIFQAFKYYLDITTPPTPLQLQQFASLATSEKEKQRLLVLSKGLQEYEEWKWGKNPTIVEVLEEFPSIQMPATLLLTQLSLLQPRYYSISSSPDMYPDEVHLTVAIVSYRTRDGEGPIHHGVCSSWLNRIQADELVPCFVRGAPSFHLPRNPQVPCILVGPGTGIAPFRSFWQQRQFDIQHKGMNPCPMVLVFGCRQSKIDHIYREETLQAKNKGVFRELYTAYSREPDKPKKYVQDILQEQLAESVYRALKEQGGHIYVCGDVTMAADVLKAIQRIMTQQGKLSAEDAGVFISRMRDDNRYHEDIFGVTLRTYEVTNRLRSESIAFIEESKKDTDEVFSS

Nitric oxide synthase 3 = biological target: T4, Nitric oxide synthase 3 (Homo sapiens, UniProt P29474); experiment: Inhibitory activity against human vascular endothelial nitric oxide synthase.
T4 sequence (P29474 whole entry): T1 sequence (whole entry)
Procedure, shortened: (§1)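 Purified human enzymes were used, with iNOS purified from the DLD-1 colorectal adenocarcinoma line. Percent inhibition was measured at three or more inhibitor concentrations and converted to inhibition constants (Ki).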

[4] = biological target: T2, Nitric oxide synthase, inducible; experiment: Inhibitory activity against human inducible nitric oxide synthase (iNOS).; procedure, shortened: as §1
[5] = Clearance was determined; type: ADME, organism-based; settings: in vivo
[6] = Michaelis-Menten constant was determined; type: ADME
Procedure, shortened: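 Human nNOS conversion of L-arginine to L-citrulline was measured over a range of arginine with inhibitor at 0, 150 and 300 nM. Velocities were fitted to V = Vmax[S]/{[S] + Km(1 + [I]/Ki)} to give Km.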

[7] = The half life was determined; type: ADME
Nitric oxide synthase 1 [8] = biological target: T3, Nitric oxide synthase 1; experiment: Percent inhibition of human Neuronal nitric oxide synthase at a concentration of 25 uM; settings: at 25 µM
Nitric oxide synthase 1 [9] = biological target: T3, Nitric oxide synthase 1; experiment: Percent inhibition of human Neuronal nitric oxide synthase in brain (nNOS) at a concentration of 25 uM; type: tissue-based; settings: at 25 µM

| SMILES | inhibition [2] | Ki (Nitric oxide synthase 1 [3]) | Ki (Nitric oxide synthase 3) | Ki [4] | other results |
| --- | --- | --- | --- | --- | --- |
| CC(C)SC(=N)Nc1ccc(C(F)(F)F)cc1 | 0% | 29 µM | – | – | inhibition [1]: 0% |
| CCSC(=N)Nc1ccc(Cl)cc1 | – | 0.14 µM | 0.9 µM | 4.2 µM | – |
| CSC(=N)Nc1ccc(Cl)cc1 | – | 0.57 µM | 2.6 µM | 42 µM | – |
| CCCCSC(=N)Nc1ccc(C(F)(F)F)cc1 | 0% | – | – | – | inhibition [1]: 0%; inhibition (Nitric oxide synthase 1 [8]): 0% |
| CSC(=N)Nc1ccc(C(F)(F)F)cc1 | 0% | 4.6 µM | 31 µM | – | – |
| CCSC(=N)Nc1ccc(C(C)C)cc1 | – | – | – | 25 µM | – |
| CCOC(=O)c1ccc(NC(=N)SCC)cc1 | – | – | – | 63 µM | – |
| CSC(=N)Nc1ccc([N+](=O)[O-])cc1 | 0% | 3.3 µM | 17 µM | – | – |
| CCSC(=N)Nc1ccc(C(=O)O)cc1 | 0% | 58 µM | – | – | inhibition [1]: 14% |
| CCSC(=N)Nc1cccnc1 | – | – | 7 µM | 23 µM | – |
| N=C(Nc1ccc(C(F)(F)F)cc1)SCc1ccccc1 | 0% | – | – | – | inhibition [1]: 0%; inhibition (Nitric oxide synthase 1 [9]): 11% |
| CCSC(=N)Nc1ccc([N+](=O)[O-])cc1 | – | 0.66 µM | 9.1 µM | 54 µM | – |
| CCSC(=N)Nc1ccncc1 | – | 0.8 µM | 16 µM | 22 µM | – |

Now from value to compound, other results behind:

| inhibition [2] | Ki (Nitric oxide synthase 1 [3]) | Ki (Nitric oxide synthase 3) | Ki [4] | SMILES | other results |
| --- | --- | --- | --- | --- | --- |
| – | – | – | 37 µM | CCSC(=N)Nc1ccc(C(F)(F)F)cc1.Cl | Clearance [5]: 93.3 mL/min/kg; Km [6]: 2 µM; half-life ([7]; read-out: T1/2 alpha): 4 min; half-life ([7]; read-out: T1/2 beta): 31 min |
| – | 1.1 µM | – | – | CCSC(=N)Nc1ccccc1C(C)C | – |
| – | 0.7 µM | 17 µM | 55 µM | CCSC(=N)Nc1ccc(OC(F)(F)F)cc1 | – |
| – | 0.12 µM | 0.4 µM | 0.87 µM | CCSC(=N)Nc1ccccc1 | – |
| 4% | 64 µM | – | – | CCCSC(=N)Nc1ccc(C(F)(F)F)cc1 | inhibition [1]: 0% |
| – | – | 17 µM | 23 µM | CCSC(=N)Nc1ccccn1 | – |
| – | – | 18 µM | – | CCSC(=N)Nc1ccccc1C(F)(F)F | – |
